Bioassay records as filed in PubChem BioAssay.
SUMO Mot1 rescue: SUMOylation pathway inhibition by Mot1-301 growth rescue. S. cerevisiae Mot1-301 growth rescue, ATP luminescence, 38.5C; percent above DMSO median, 100 means doubled. growth rescue, % at 18.8 µM. actives 1% (n = 320,000). AID 2716;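 active = every valid replicate shows activation above 250% relative to neutral control wells; inactive = the rest, any valid replicate at or below 250%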;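 note: OY570 slx delta 5 strain wells were the positive control but not used for scaling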
ARFGAP1 inhibitor: rat ARFGAP1 inhibition; Q62848; Arfgap1-stimulated ARF1 GTP hydrolysis, GDP FP detection; inhibition, % at 16.5 µM; actives 0.26% (n = 360,000); AID 651572;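 active = inhibition above a per-plate limit, mean inhibition of low control wells plus 3 SD, cut at about 25% in these data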;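 note: 0% = DMSO wells with enzyme and 100% = wells lacking Arfgap1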
Target sequence (Q62848 1-136 limits assumed): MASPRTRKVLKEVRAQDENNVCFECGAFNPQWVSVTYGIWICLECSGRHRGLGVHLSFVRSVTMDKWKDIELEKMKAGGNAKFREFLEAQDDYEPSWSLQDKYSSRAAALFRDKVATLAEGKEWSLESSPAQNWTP
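Replicates: Single well per compound | Assay system: Truncated rat Arfgap1 GAP domain | Control set: No-Arfgap1 wells (100%) versus DMSO full-reaction wells (0%) | Times: Enzyme reaction 120 min at 25 °C after 20 min preincubation | Reagent: Human ARF1(Δ1-17)-GTP substrate | Measured by: Tracer-displacement fluorescence polarization with EDTA stop, 620/688 nm | Measure: Percent inhibition of Arfgap1-stimulated GTP hydrolysis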
ASAP1 inh: blocks human ASAP1-stimulated Arf1 GTP hydrolysis | GDP FP detection | AID 624377 | inhibition, % at 16.5 µM | actives 0.19% (n = 360,000); in the data active = inhibition above about 25%;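 note: 0% = vehicle with enzyme and substrate and 100% = no enzyme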
Target sequence (Q9ULH1 325-724 limits assumed): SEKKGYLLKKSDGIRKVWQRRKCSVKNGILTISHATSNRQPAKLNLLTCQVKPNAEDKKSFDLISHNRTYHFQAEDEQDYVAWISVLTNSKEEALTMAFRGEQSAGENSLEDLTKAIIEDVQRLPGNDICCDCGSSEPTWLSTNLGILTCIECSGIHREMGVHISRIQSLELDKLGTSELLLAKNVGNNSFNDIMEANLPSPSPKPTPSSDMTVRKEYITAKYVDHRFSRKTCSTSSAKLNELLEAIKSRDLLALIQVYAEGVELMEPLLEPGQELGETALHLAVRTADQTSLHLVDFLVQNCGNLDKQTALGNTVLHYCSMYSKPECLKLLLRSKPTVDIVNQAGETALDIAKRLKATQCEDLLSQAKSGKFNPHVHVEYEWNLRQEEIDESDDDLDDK
A3A deaminase: inhibitors of human APOBEC3A DNA deaminase; AID 493011; P31941; inhibition, % at 20 µM; recombinant A3A, FAM/TAMRA ssDNA deamination fluorescence; actives 0.41% (n = 330,000);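 active = at least 40% inhibition at 20 µM here, with at most 30% in a related deaminase screen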;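 note: plate controls were A3A with DMSO for no effect and wells lacking A3A enzyme for full effect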
Target sequence (P31941 whole entry, looked up): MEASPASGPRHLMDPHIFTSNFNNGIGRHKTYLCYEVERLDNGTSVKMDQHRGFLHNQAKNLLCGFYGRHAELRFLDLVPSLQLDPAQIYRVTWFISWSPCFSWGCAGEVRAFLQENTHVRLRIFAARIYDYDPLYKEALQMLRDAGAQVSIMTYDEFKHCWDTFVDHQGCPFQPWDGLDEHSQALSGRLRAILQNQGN
APOBEC3G inh: inhibitors of human APOBEC3G DNA deaminase; inhibition, % at 20 µM; actives 0.28% (n = 330,000); recombinant A3G, ssDNA deamination FAM/TAMRA fluorescence;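 active = inhibition of at least 40% at 20 µM, with no more than 30% in the related APOBEC3A deaminase screen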;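 note: plate controls were DMSO wells with A3G for no effect and wells lacking A3G enzyme for full effect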
Statin myotox sup: suppressors of simvastatin-induced myotoxicity in C2C12 myotubes; ATP luminescence, 48 h; scaled: DMSO 0, geranylgeraniol control 100; rescue of ATP level, % at 7.49 µM; actives 0.78% (n = 330,000); AID 602340;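 active = mean ATP rescue above about 67%, or every replicate alone reaching that limit, limit read from the data, passing the limit was not always enough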;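 note: myotubes were challenged with 10 µM simvastatin during compound exposure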
A3G conf: confirmation of human APOBEC3G DNA deaminase inhibitors | actives 72% (n = 890) | inhibition, % at 20 µM | shares compounds with APOBEC3G inh | recombinant A3G ssDNA deaminase, UDG/FAM-TAMRA fluorescence;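 active = inhibition reaching a set limit in any replicate at 20 µM, the limit being 80% of the first screen's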
UDG A3G counter: counter-screen for APOBEC3G inhibitors: E. coli UDG. shares compounds with APOBEC3G inh. 710 tested, under 10 active. UDG counterscreen, FAM/TAMRA oligo fluorescence. AID 504715. inhibition, % at 20 µM;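 active = compounds giving 40% or more inhibition at 20 µM in any one of the three replicates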;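 note: plate controls were DMSO wells with UDG and oligo for no effect and DMSO wells lacking both for full effect; inhibitors lower the FAM signal released by uracil excision and alkaline cleavage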
An asterisk follows results filed as active; . = no result shown. Compounds with a hit are over-represented: about 2.1% of the library has one in this group of screens.

SMILES	SUMO Mot1 rescue	ARFGAP1 inhibitor	ASAP1 inh	A3A deaminase	APOBEC3G inh	Statin myotox sup	A3G conf	UDG A3G counter
Cn1c(C(=O)N[C@@H](Cc2ccccc2)C(=O)O)cc2cc(F)ccc21	5.3	-1.8	2.5	-0.6	42.6*	5.5	-2.0	1.9
CCOC(=O)CSc1nc2sc3c(c2c(=O)n1-c1ccc(OC)cc1)CCN(C)C3	-27.6	23.8	20.5	-2.7	-4.4	10.6	.	.
Cc1ccc(NNC(=O)c2ccno2)c(C)c1	-13.4	-0.9	5.2	-5.3	45.6*	.	-0.6	-5.2
CC(=O)N(C)C[C@H]1Oc2cc(C#Cc3ccccn3)ccc2S(=O)(=O)N([C@@H](C)CO)C[C@H]1C	.	.	.	.	.	-10.1	.	.
C[C@@H]1CN([C@@H](C)CO)C(=O)Cc2cc(NC(=O)NC3CCCCC3)ccc2O[C@H]1CN(C)CC1CCCCC1	.	.	.	.	.	-8.6	.	.
CCCCn1c(-c2ccc([N+](=O)[O-])cc2)n[nH]c1=S	0.9	-1.8	3.2	-17.3	47.8*	1.0	76.5*	1.7
C[C@@H]1CN([C@H](C)CO)C(=O)Cc2cc(NC(=O)Cc3ccccc3)ccc2O[C@H]1CN(C)Cc1ccc(Cl)c(Cl)c1	.	.	.	.	.	44.6	.	.
CCOC(=O)C1(N(CC)CC)Sc2cc(C)ccc2NC1=O (centres undefined)	126.6	5.5	-1.1	-3.5	-5.1	-11.1	.	.
O=C(CN(Cc1ccc(F)cc1)S(=O)(=O)c1ccccc1)N1CCCCC1	3.4	3.8	-3.6	-2.0	81.1*	-5.8	-21.6	-1.1
COc1ccccc1NC(=O)N[C@H]1CC[C@@H](CCNS(=O)(=O)c2ccc(Cl)cc2)O[C@H]1CO	.	.	.	.	.	4.9	.	.
CCCNC(=O)[C@H]1[C@H](CO)[C@H]2Cn3c(cccc3=O)[C@@H]1N2Cc1ccccc1	.	.	.	.	.	-9.1	.	.
Cc1ccc(-c2csc3n[nH]c(=S)n23)cc1	5.7	-7.5	-16.8	-5.3	59.6*	2.1	82.0*	-0.6
CC(=O)Nc1ccc(S(=O)(=O)N2CCN(c3cc(C)nc4ccccc34)CC2)cc1	318.0	1.6	6.4	0.6	-1.0	.	.	.
O=C(C[C@@H]1C=C[C@H](NC(=O)CC2CC2)[C@H](CO)O1)NCc1ccc(-c2ccccc2)cc1	.	.	.	.	.	21.8	.	.
Cc1noc(C)c1S(=O)(=O)N(C)C[C@@H]1Oc2ccc(NS(C)(=O)=O)cc2C(=O)N([C@@H](C)CO)C[C@@H]1C	.	.	.	.	.	-13.4	.	.
CC1(C)CC(=O)C2=C(C1)N(c1cccnc1)C(N)=C(C#N)C2c1cccs1 (centres undefined)	-8.5	2.6	0.4	-3.0	-6.9	.	.	.
C[C@@H]1CN([C@H](C)CO)C(=O)c2c(c3ccccc3n2C)-c2ccccc2CO[C@H]1CN(C)C(=O)C1CC1	.	.	.	.	.	18.0	.	.
S=c1[nH]ncn1/N=C/c1ccc(Br)cc1	62.5	-7.0	-5.5	-5.0	44.2*	.	99.6*	-0.5
Cc1cc(S(=O)(=O)N2CCCCC2CCNC(=O)C(=O)NCCN2CCOCC2)ccc1F (centres undefined)	.	-5.4	5.6	.	.	-11.3	.	.
CC1(C)Oc2ccc3ccc(=O)oc3c2C(/C=N/O)C1=O (centres undefined)	4.4	-9.2	9.8	1.8	2.4	-2.8	.	.
CC(=O)NC(=S)NNC(=O)C(c1ccccc1)c1ccccc1	.	1.0	5.2	2.1	46.1*	.	41.3*	-4.3
COCC#Cc1ccc2c(c1)O[C@H](CN(C)C(=O)Nc1ccccc1F)[C@H](C)CN([C@H](C)CO)S2(=O)=O	.	.	.	.	.	19.4	.	.
O=C(N/N=C/c1cccc(OC2CSC2)c1)c1ccccc1O	-12.2	3.4	16.7	-3.6	73.3*	.	-8.0	-4.3
CN(C)c1ccc(NS(=O)(=O)c2ccc(Cl)cc2)cc1	3.0	-1.5	5.0	1.8	-3.0	.	.	.
COc1ccc(S(=O)(=O)N[C@H]2CC[C@@H](CC(=O)N3CCc4ccccc4C3)O[C@@H]2CO)cc1	.	.	.	.	.	3.8	.	.
SMILES	SUMO Mot1 rescue	ARFGAP1 inhibitor	ASAP1 inh	A3A deaminase	APOBEC3G inh	Statin myotox sup	A3G conf	UDG A3G counter
Cc1cc(C(=O)Nc2ccc3c(c2)C(=O)N(C)[C@@H]2CC[C@H](CC(=O)NCC(F)(F)F)O[C@@H]2CO3)no1	.	.	.	.	.	-16.2	.	.
O=[N+]([O-])c1ccc(Cl)c(/C=N/n2c(-c3cccnc3)n[nH]c2=S)c1	.	.	.	4.0	47.8*	.	24.8	.
Cc1ccc(S(=O)(=O)Nc2ccc3c(c2)CC(=O)N([C@H](C)CO)C[C@H](C)[C@@H](CN(C)Cc2ccccc2)O3)cc1	.	.	.	.	.	39.1	.	.
CCn1c(-c2ccc(C)cc2)n[nH]c1=S	-9.8	1.4	4.5	2.5	51.3*	.	29.5	.
CCn1c(CCCCc2n[nH]c(=S)n2CC)n[nH]c1=S	-11.3	12.9	-3.8	-1.3	46.9*	.	88.1*	5.6
Cc1ccc(S(=O)(=O)N[C@@H]2CC[C@@H](CCNS(=O)(=O)Cc3ccccc3)O[C@@H]2CO)cc1	.	.	.	.	.	15.0	.	.
CC=Cc1ccc2n(c1=O)C[C@H]1[C@H](CO)[C@@H](C(=O)Nc3ccccc3)[C@@H]2N1C(=O)CC1CC1 (mixture of isomers)	.	.	.	.	.	-3.6	.	.
CCCC(=O)Nc1nnc(/C=C/c2ccc(OC)cc2)s1	3.1	15.2	7.5	-2.4	-8.4	.	.	.
CCCC(C)c1nnc(NC(=O)CCS(=O)(=O)c2ccccc2)s1 (centres undefined)	-13.6	1.0	11.0	13.3	66.4*	2.2	56.2*	-3.8
COc1ccccc1NS(=O)(=O)c1cc(NC(=O)C2CCC2)ccc1N1CCCCC1	15.5	2.8	-3.7	-0.6	48.9*	15.2	76.8*	-2.1
CCC(C)(C)n1nnnc1C(c1ccc2ncccc2c1)N1CCN(c2ccc(O)cc2)CC1 (centres undefined)	-8.4	3.7	-6.0	2.2	41.0*	-15.8	5.0	.
CCCCCCNC(=O)N[C@H](C(=O)NCCC[C@H]1CN2C(=NC[C@H]2C)N1CCC(c1ccccc1)c1ccccc1)C(C)O (some centres undefined)	-12.0	.	.	3.5	78.0*	.	72.5*	.
CCC1SC2=NC(C)=C(C(=O)OC)C(c3ccc(C(=O)OC)cc3)N2C1=O (centres undefined)	-20.0	-2.3	-2.9	-0.6	-1.7	-3.6	.	.
O=C(OCC(=O)c1ccc[nH]1)c1ccc([N+](=O)[O-])cc1	14.9	-2.0	-4.4	0.3	-4.2	-5.6	.	.
C[C@@H]1CN([C@H](C)CO)C(=O)Cc2cc(NC(=O)Cc3ccccc3)ccc2O[C@@H]1CN(C)Cc1ccc2c(c1)OCO2	.	.	.	.	.	62.3	.	.
O=C(NCC[C@@H]1CC[C@H](NS(=O)(=O)c2ccc(F)cc2)[C@@H](CO)O1)Nc1ccc(F)cc1	.	.	.	.	.	2.6	.	.
Cc1[nH]c(=O)[nH]c(=S)c1C(=O)Nc1ccc(Cl)c(Cl)c1	9.9	12.2	-2.1	-1.1	60.0*	.	74.4*	-6.0
O=[N+]([O-])c1ccc(/C=N/n2c(-c3cccnc3)n[nH]c2=S)cc1	3.3	4.0	1.3	-6.0	63.5*	11.6	62.5*	-3.1
Cc1nn2c3ccccc3n(C)c2nc1=O	-14.8	1.6	-2.1	-11.7	-4.4	.	.	.
